High-throughput results from PubChem.
An excerpt weighted towards active compounds, which were near 1.9% of everything screened.
TLR4-MyD88 BLA: inhibitors of TLR4-MyD88 association in cells, primary screen, cell-based, HeLa CL3-4, BLA complementation, FRET ratio; HeLa CL3-4 TLR4/MyD88 BLA complementation; inhibition, % at 8.4 µM; hit rate 0.18% among 200,000; Toll-like receptor 4 (Homo sapiens) + Myeloid differentiation primary response protein …; in the data active = inhibition above about 25%;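 note: 0% = vehicle and 100% = reference inhibitor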
Target sequence (O00206 whole entry, looked up): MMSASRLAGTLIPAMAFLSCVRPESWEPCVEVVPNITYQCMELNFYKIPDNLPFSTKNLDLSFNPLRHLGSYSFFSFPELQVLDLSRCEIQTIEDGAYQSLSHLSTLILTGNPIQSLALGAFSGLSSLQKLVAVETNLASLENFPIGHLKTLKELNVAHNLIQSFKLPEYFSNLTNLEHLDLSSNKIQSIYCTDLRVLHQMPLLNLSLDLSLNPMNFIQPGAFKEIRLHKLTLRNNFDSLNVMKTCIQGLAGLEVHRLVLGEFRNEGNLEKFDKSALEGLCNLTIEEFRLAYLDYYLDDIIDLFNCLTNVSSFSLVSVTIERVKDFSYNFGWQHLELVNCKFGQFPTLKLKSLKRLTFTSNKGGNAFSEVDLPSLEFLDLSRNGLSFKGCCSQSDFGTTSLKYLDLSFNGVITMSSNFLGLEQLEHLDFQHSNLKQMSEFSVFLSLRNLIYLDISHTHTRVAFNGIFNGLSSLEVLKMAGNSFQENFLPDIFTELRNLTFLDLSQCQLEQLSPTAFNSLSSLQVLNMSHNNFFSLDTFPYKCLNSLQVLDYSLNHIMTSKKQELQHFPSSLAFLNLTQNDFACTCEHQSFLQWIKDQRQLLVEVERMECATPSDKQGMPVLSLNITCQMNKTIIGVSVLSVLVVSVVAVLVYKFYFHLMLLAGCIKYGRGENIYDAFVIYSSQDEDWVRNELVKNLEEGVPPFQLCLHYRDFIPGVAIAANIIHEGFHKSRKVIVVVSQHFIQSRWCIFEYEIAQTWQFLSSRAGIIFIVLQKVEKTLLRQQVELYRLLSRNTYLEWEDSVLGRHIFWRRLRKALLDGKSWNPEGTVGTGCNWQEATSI
Target sequence (Q99836 whole entry, looked up): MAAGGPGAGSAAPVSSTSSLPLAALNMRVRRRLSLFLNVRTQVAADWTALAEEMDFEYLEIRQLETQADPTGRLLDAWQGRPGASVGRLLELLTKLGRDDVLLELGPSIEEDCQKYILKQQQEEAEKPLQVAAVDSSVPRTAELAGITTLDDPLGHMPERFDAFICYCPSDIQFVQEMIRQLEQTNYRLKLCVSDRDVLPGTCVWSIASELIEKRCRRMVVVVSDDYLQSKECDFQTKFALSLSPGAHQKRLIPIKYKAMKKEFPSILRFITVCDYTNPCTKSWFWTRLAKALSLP
MC4R antag cAMP: MC4R antagonists of cAMP signaling, primary screen, cell-based, TR-FRET, antagonist arm of biased-ligand search; MC4R-expressing cells, MTII-stimulated cAMP, LANCE TR-FRET; inhibition, % at 6.5 µM; hit rate 0.48% among 360,000;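 active = inhibition above its plate's cutoff, the mean of tested wells on that plate plus 3 SD, cut at about 29% in these data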;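 note: 0% = Melanotan II alone and 100% = Melanotan II plus saturating MCL0020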
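Assay system: U2OS-MC4R stable cell line; Also added: Melanotan II; Technique: Eu-cAMP/anti-cAMP TR-FRET, emission 671 nm; Times: 30-min compound, 1-h challenge, 1-h detection, room temperature.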
TLR9-MyD88 block: inhibitors of TLR9-MyD88 association in cells, primary screen, cell-based, CHO, BLA complementation, fluorescence; Toll-like receptor 9 (Homo sapiens) + Myeloid differentiation primary response protein …; CCF4 FRET ratio; inhibition, % at 4.98 µM; hit rate 0.21% among 340,000;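 active = inhibition above the mean over all tested compounds plus 3 SD, cut at about 21% in these data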;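 note: 0% = DMSO only wells and 100% = clavulanate BLA inhibitor control wells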
NOD2 RIPK2 PPI: NOD2-RIPK2 binding disruptors in cells, primary screen, fluorescence, CHO cells, BLA complementation. CCF4 ratio. inhibition, % at 4.98 µM. hit rate 0.38% among 360,000. AID 624267, 2012; in the data active = inhibition above about 21%;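 note: 0% = vehicle only and 100% = reference blocker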
MC4R barr agon: MC4R agonists recruiting beta-arrestin, primary screen, cell-based, luminescence, agonist arm of biased-ligand search | activation, % at 8.9 µM | U2OS MC4R beta-arrestin complementation; percent of melanotan II response, DMSO zero | AID 540308, 2011 | hit rate 0.98% among 360,000;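 active = activation above a per-plate cutoff, the mean activation of sample wells on that plate plus 3 SD, cut at about 8% in these data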
NTR1 agonist: agonists of human NTR1, primary screen, imaging, U2OS cells, beta-arrestin-GFP, high content. NTR1-U2OS beta-arrestin-GFP spot imaging, agonist mode. hit rate 0.17% among 330,000. activation, % at 20 µM;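 active = activation at or above 40% of the spot to cytoplasm intensity ratio, with at least 20 cells analyzed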;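 note: 0% = DMSO without peptide and 100% = 100 nM NTR1 peptide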
cAMP nonselect: nonselective cAMP signaling inhibitors, parental cells, counter-screen for MC4R biased antagonist project, cell-based, TR-FRET, U2OS, forskolin, triplicate; shares compounds with MC4R antag cAMP; LANCE TR-FRET; inhibition, % at 6.5 µM; hit rate 26% among 1,600; AID 602193, 2012;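 active = mean inhibition over triplicates above the low-control well mean plus 3 SD, set per campaign, cut at about 13% in these data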;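 note: signal is single emission at 671 nm which falls as cellular cAMP rises; 0% = forskolin-stimulated wells and 100% = buffer without forskolin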
MC4R antag conf: MC4R cAMP antagonists, retest, confirmation, cell-based, TR-FRET; MC4R-expressing cells, MTII-stimulated cAMP; inhibition, % at 6.5 µM; shares compounds with MC4R antag cAMP; hit rate 27% among 1,600; in the data active = inhibition above about 29%;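 note: 0% = agonist stimulated wells alone and 100% = agonist stimulated wells plus saturating reference antagonist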
An asterisk follows results filed as active; nt = not tested or not shown.

SMILES	TLR4-MyD88 BLA	MC4R antag cAMP	TLR9-MyD88 block	NOD2 RIPK2 PPI	MC4R barr agon	NTR1 agonist	cAMP nonselect	MC4R antag conf
Cc1ccc(NC(=O)CCCN2C(=O)c3cccc4cccc(c34)C2=O)cc1	10	-1	-5	-2	6	5	nt	nt
Cc1cn(CC(=O)NCc2ccc3c(c2)OCO3)c(=O)[nH]c1=O	nt	-3	12	-9	-1	nt	nt	nt
C=CCn1c(-c2ccccc2)nc2nc3ccccc3nc21	0	-3	4	3	-2	1	nt	nt
ClC1(Cl)CC1Cn1cnc2ccccc21 (stereo not drawn)	-3	6	-6	2	1	2	nt	nt
COc1cc(CC(CC(=O)O)CC(C)OCc2ccccc2)cc(OC)c1 (stereo not drawn)	-2	-6	-7	-17	-1	2	nt	nt
CCN(CC)c1ccc(C(=O)NNC(=O)CCl)cc1	-6	-5	-1	-3	-2	0	nt	nt
O=C(c1ccc(Cl)c(S(=O)(=O)N2CCCC2)c1)N1CCN(c2ncccn2)CC1	-6	7	-6	5	-1	2	nt	nt
CCN(CC)CCNC(=O)c1cc2c(-c3ccc(Cl)cc3)nn(C)c2s1	-7	7	3	-1	0	4	nt	nt
CC1=NN(c2ccccc2)C(=O)/C1=C\c1cn(-c2ccccc2)nc1C	2	28*	-8	-8	3	7	5	6
COc1ccccc1-c1cccc([C@@H]2C[C@H]3[C@H](CON3C)CN2C(C)=O)c1	nt	-1	-1	-14	1	nt	nt	nt
Cc1cc2nccc(-c3ccc(Cl)c([N+](=O)[O-])c3)n2n1	-7	41*	-5	5	1	13	-11	29*
CC1CCN(c2nc(Cl)nc(Nc3ccc([N+](=O)[O-])cc3)n2)CC1	-12	32*	1	-1	-3	6	6	36*
O=C(NCCOc1ccccc1Cl)c1ncn[nH]1	0	30*	-5	8	0	-2	-2	-9
COC(=O)c1cc2c(ccn2-c2ccc(F)cc2)n1CC(=O)OC(C)C	1	31*	-8	-1	0	2	4	2
CCC(=O)N[C@H]1CC[C@@H](CCn2cc(C3CC3)nn2)O[C@@H]1CO	nt	nt	nt	-4	nt	nt	nt	nt
Cn1c(=O)c(NCCO)c2c3c(cccc31)C(=O)c1ccccc1-2	2	1	3	6	-1	-4	nt	nt
CC(C)(C)N1C(=O)c2ccccc2NC(=O)C1C(=O)Nc1ccc2c(c1)OCCO2 (stereo not drawn)	nt	nt	nt	-1	nt	nt	nt	nt
O=C(CNC(=S)N(Cc1ccccc1)Cc1ccccc1F)NCc1ccc(Cl)cc1	10	2	-2	2	0	nt	nt	nt
CCC(C)(C)NC(=O)CN(Cc1ccc2c(c1)OCO2)C(=O)CCC(=O)Nc1cc(C)ccn1	nt	30*	1	-1	2	1	-2	-5
O=C(COC(=O)[C@H](Cc1ccccc1)NC(=O)c1cccs1)NC1CCCCC1	-2	37*	-1	4	-2	3	8	10
Cn1cnc(S(=O)(=O)N2CCN(C(c3ccc(F)cc3)c3ccc(F)cc3)CC2)c1	nt	5	-1	2	-1	1	nt	nt
Cc1cc(NC(=O)/C(C#N)=C/c2ccc(-c3ccc(SC(F)F)cc3)o2)n(-c2ccccc2)n1	6	36*	-4	-1	-2	26	2	-6
CC(C)(C)NC(=O)C(c1ccccc1)n1c(=O)c(-c2ccccc2)nc2ccccc21 (stereo not drawn)	nt	nt	nt	-13	nt	nt	nt	nt
O=C1OC(c2ccccc2)=NC12CC2c1ccc(Cl)cc1 (stereo not drawn)	-8	29*	-4	-4	-1	25	0	4
CCN(CC)CCN(C(=O)/C=C/c1cccs1)c1nc2ccc(F)cc2s1	nt	3	-7	-9	-2	6	nt	nt
SMILES	TLR4-MyD88 BLA	MC4R antag cAMP	TLR9-MyD88 block	NOD2 RIPK2 PPI	MC4R barr agon	NTR1 agonist	cAMP nonselect	MC4R antag conf
CC1CCCN(C2(O)C(=O)Nc3ccc(Cl)cc32)C1 (stereo not drawn)	nt	7	-1	-2	-1	-1	nt	nt
Cc1ccc(NC(=O)c2cc(-n3cnnc3)ccc2Cl)cc1	12	2	5	-5	-1	1	nt	nt
Cc1nc2c(sc3nc(N4CCOCC4)c4c(c32)CC(C)(C)OC4)c(-c2ccccc2)c1C(=O)O	nt	40*	-2	1	0	5	12	20
O=C(CNC(=O)c1ccc(Cl)cc1Cl)OCC(=O)N1CCCC1=O	nt	35*	4	-2	-2	1	19*	30*
COC(=O)COc1ccc2c(=O)c(-c3ccccc3)coc2c1	nt	44*	0	4	0	5	28*	52*
N#Cc1ccc(C(C(=O)NC2CCCCC2)n2c(=O)c(-c3ccccc3)nc3ccccc32)cc1 (stereo not drawn)	nt	nt	nt	-5	nt	nt	nt	nt
O=C(CCc1ccccc1)Nc1cccc(S(=O)(=O)N2CCOCC2)c1	nt	2	-3	-18	0	-1	nt	nt
O=c1c(O)c(-c2ccc(O)cc2)oc2cc(O)cc(O)c12	nt	-21	4	-9	1	0	nt	nt
CCOC(=O)Cc1csc(NC(=O)CSc2nnc(-c3ccc(NS(=O)(=O)CC)cc3)o2)n1	2	30*	-1	6	0	-1	-3	-19
C[C@H](NC(=O)c1[nH]cnc1C(=O)Nc1ccc(CNC(=O)OC(C)(C)C)cc1)C(=O)OCc1ccccc1	nt	29*	-1	-8	6	32	-33	-43
O=C(CN1CCOCC1)Nc1ncc(Cc2ccccc2Cl)s1	12	5	-10	-16	-2	0	nt	nt
